Data published in ChEMBL document CHEMBL1143074, “Symplocamide A, a potent cytotoxin and chymotrypsin inhibitor from the marine Cyanobacterium Symploca sp” (J Nat Prod, 2008).
Calls of active or inactive are those of the source. The calls are words filed in the database; no cut-off is given here.

Experiments:
[1] = Inhibition of trypsin at 10 uM
[2] = Inhibition of chymotrypsin
Procedure, shortened: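 Spectrophotometric assay: 0.0025 mg/mL chymotrypsin (0.0086 U) with 0.53 mM BTEE in 38 mM Tris-HCl pH 7.8, 53 mM CaCl2, 0.5 mM HCl and 32% MeOH at 25 °C. Inhibitor (from MeOH dilutions, final 6.25 × 10-5 to 7.5 × 10^-9 M) was equilibrated with substrate before enzyme addition. Absorbance at 256 nm was followed for 5 min, and the 0.5–1.5 min interval was analyzed.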

| SMILES | Activity [1] | IC50 [2] [µM] |
| --- | --- | --- |
| CC[C@H](C)[C@@H]1NC(=O)[C@H](Cc2ccc(O)cc2)N(C)C(=O)[C@H]([C@@H](C)CC)N2C(=O)C(CCC2O)NC(=O)[C@H](CC(C)C)NC(=O)[C@@H]2C(OC1=O)C(C)CN2C(=O)[C@H](CCC(N)=O)NC(C)=O (stereo in doubt; form 1) | inactive |  |
| CC[C@H](C)[C@@H]1NC(=O)[C@H](Cc2ccc(O)cc2)N(C)C(=O)[C@H]([C@@H](C)CC)N2C(=O)C(CCC2O)NC(=O)[C@H](CC(C)C)NC(=O)[C@@H]2C(OC1=O)C(C)CN2C(=O)[C@H](CCC(N)=O)NC(C)=O (stereo in doubt; form 1) [NOSTOPEPTIN B] |  | 1.73 |
| CC(=O)N[C@@H](CCC(N)=O)C(=O)N[C@@H]1C(=O)N[C@@H](CC(C)C)C(=O)N[C@H]2CC[C@@H](O)N(C2=O)[C@@H](Cc2ccccc2)C(=O)N(C)[C@@H](Cc2ccc(O)c(Cl)c2)C(=O)N[C@@H](C(C)C)C(=O)O[C@H]1C [CYANOPEPTOLIN 954] | inactive | 0.04 |
| CCCCCC(=O)N[C@@H](CC(=O)O)C(=O)N[C@@H]1C(=O)N[C@@H](Cc2ccc(O)cc2)C(=O)N[C@H]2CC[C@@H](O)N(C2=O)[C@@H](CC(C)C)C(=O)N(C)[C@@H](Cc2ccccc2)C(=O)N[C@@H](C(C)C)C(=O)O[C@@H]1C [CYANOPEPTOLIN 963A] | inactive | 0.9 |
| CC(C)C[C@@H]1NC(=O)[C@@H](NC(=O)[C@@H](NC(=O)[C@H](C)NC(=O)[C@H](CCCc2ccc(O)cc2)NC(=O)[C@H](O)CO)C(C)C)[C@@H](C)OC(=O)[C@H](C(C)C)NC(=O)[C@H](Cc2ccc(O)c(Br)c2)N(C)C(=O)[C@H]([C@@H](C)O)N2C(=O)[C@H](CC[C@H]2O)NC1=O [LARGAMIDE D] | inactive | 10 |
| CC(C)C[C@@H]1NC(=O)[C@@H](NC(=O)[C@@H](NC(=O)[C@@H](C)NC(=O)[C@H](CCCc2ccc(O)cc2)NC(=O)[C@H](O)CO)C(C)C)[C@@H](C)OC(=O)[C@H](C(C)C)NC(=O)[C@H](Cc2ccc(O)c(Cl)c2)N(C)C(=O)[C@H]([C@@H](C)O)N2C(=O)[C@H](CC[C@H]2O)NC1=O [LARGAMIDE E] | inactive | 10 |
| CC(C)[C@H](NC(=O)[C@@H](C)NC(=O)[C@H](CCCc1ccc(O)cc1)NC(=O)[C@H](O)CO)C(=O)N[C@@H]1C(=O)N[C@@H](Cc2ccc(O)cc2)C(=O)N[C@H]2CC[C@@H](O)N(C2=O)[C@@H]([C@@H](C)O)C(=O)N(C)[C@@H](Cc2ccc(O)c(Br)c2)C(=O)N[C@@H](C(C)C)C(=O)O[C@@H]1C [LARGAMIDE F] | inactive | 4 |
| C/C=C1\NC(=O)[C@@H](NC(=O)[C@H](CCc2ccc(O)cc2)NC(=O)[C@H](C)NC(=O)[C@H](O)COS(=O)(=O)O)[C@@H](C)OC(=O)[C@H](C(C)C)NC(=O)[C@H](Cc2ccc(O)cc2)N(C)C(=O)[C@H](Cc2ccccc2)N2C(=O)[C@H](CC[C@H]2O)NC1=O [LYNGBYASTATIN 4] | inactive |  |
| CC[C@H](C)[C@@H]1NC(=O)[C@H](Cc2ccccc2)N(C)C(=O)[C@H](C(C)C)N2C(=O)[C@H](CC[C@H]2O)NC(=O)[C@H](CC2C=CC(O)CC2)NC(=O)[C@@H](NC(=O)[C@@H](N)CCC(=O)O)[C@@H](C)OC1=O (stereo partly specified) [MICROPEPTIN 88A] | inactive | 0.4 |
| CCCC(=O)N[C@@H](Cc1ccccc1)C(=O)N[C@@H](CCC(=O)O)C(=O)N[C@@H]1C(=O)N[C@@H](Cc2ccc(O)cc2)C(=O)N[C@H]2CC[C@@H](O)N(C2=O)[C@@H](C(C)C)C(=O)N(C)[C@@H](Cc2ccccc2)C(=O)N[C@@H]([C@@H](C)CC)C(=O)O[C@@H]1C [MICROPEPTIN 88C] | inactive | 4.5 |
| CCCC(=O)N[C@@H](Cc1ccccc1)C(=O)N[C@@H](CCC(=O)O)C(=O)N[C@@H]1C(=O)N[C@@H](CC2C=CC(O)CC2)C(=O)N[C@H]2CC[C@@H](O)N(C2=O)[C@@H](C(C)C)C(=O)N(C)[C@@H](Cc2ccccc2)C(=O)N[C@@H]([C@@H](C)CC)C(=O)O[C@@H]1C (stereo partly specified) [MICROPEPTIN 88D] | inactive | 8.96 |
| CCCC(=O)N[C@@H](Cc1ccccc1)C(=O)N[C@@H](CCC(=O)O)C(=O)N[C@@H]1C(=O)N[C@@H](CC(C)C)C(=O)N[C@H]2CC[C@@H](O)N(C2=O)[C@@H](C(C)C)C(=O)N(C)[C@@H](Cc2ccccc2)C(=O)N[C@@H]([C@@H](C)CC)C(=O)O[C@@H]1C [MICROPEPTIN 88E] | inactive | 4.9 |
| CCCC(=O)N[C@@H](Cc1ccccc1)C(=O)N[C@@H](CCC(=O)OC)C(=O)N[C@@H]1C(=O)N[C@@H](Cc2ccc(O)cc2)C(=O)N[C@H]2CC[C@@H](O)N(C2=O)[C@@H](C(C)C)C(=O)N(C)[C@@H](Cc2ccccc2)C(=O)N[C@@H]([C@@H](C)CC)C(=O)O[C@@H]1C [MICROPEPTIN 88F] | inactive | 3.02 |
| CC[C@H](C)[C@@H]1NC(=O)[C@H](Cc2ccccc2)N(C)C(=O)[C@H](C(C)C)N2C(=O)[C@H](CC[C@H]2O)NC(=O)[C@H](Cc2ccc(O)cc2)NC(=O)[C@@H](NC(=O)[C@H](CCC(=O)O)NC(=O)[C@H](Cc2ccc(O)cc2)NC(C)=O)[C@@H](C)OC1=O [MICROPEPTIN 88Y] | inactive | 1.3 |
| CCCCCC(=O)NCC(=O)N[C@H](C(=O)N[C@@H]1C(=O)N[C@@H](CCC(N)=O)C(=O)N[C@H]2CC[C@@H](O)N(C2=O)[C@@H](Cc2ccccc2)C(=O)N(C)[C@@H](Cc2c[nH]c3ccccc23)C(=O)N[C@@H](C(C)C)C(=O)O[C@@H]1C)[C@@H](C)O [MICROPEPTIN 103] | inactive | 0.96 |
| CCCCCC(=O)N[C@@H](CC(=O)O)C(=O)N[C@@H]1C(=O)N[C@@H](Cc2ccc(O)cc2)C(=O)N[C@H]2CC[C@@H](O)N(C2=O)[C@@H]([C@@H](C)CC)C(=O)N(C)[C@@H](Cc2ccc(O)cc2)C(=O)N[C@@H](C(C)C)C(=O)O[C@@H]1C [MICROPEPTIN SD979] | inactive | 2.4 |
| CCCCCC(=O)N[C@@H](CC(=O)O)C(=O)N[C@@H]1C(=O)N[C@@H](Cc2ccc(O)cc2)C(=O)N[C@H]2CC[C@@H](O)N(C2=O)[C@@H]([C@@H](C)CC)C(=O)N(C)[C@@H](Cc2c[nH]c3ccccc23)C(=O)N[C@@H](C(C)C)C(=O)O[C@@H]1C [MICROPEPTIN SD1002] | inactive | 3.13 |
| CC[C@H](C)[C@@H]1NC(=O)[C@H](Cc2ccc(O)cc2)N(C)C(=O)[C@H](CC(C)C)N2C(=O)[C@H](CC[C@H]2O)NC(=O)[C@H](CCC(N)=O)NC(=O)[C@@H](NC(=O)[C@@H](O)Cc2ccc(O)cc2)[C@@H](C)OC1=O [MICROPEPTIN SF909] | inactive | 4.4 |
| CCCCCC(=O)N[C@@H](CCC(N)=O)C(=O)N[C@@H]1C(=O)N[C@@H](Cc2ccc(O)cc2)C(=O)N[C@H]2CC[C@@H](O)N(C2=O)[C@@H](Cc2ccccc2)C(=O)N(C)[C@@H](Cc2ccc(O)cc2)C(=O)N[C@@H](C(C)C)C(=O)O[C@@H]1C [MICROPEPTIN T1] | inactive | 2.85 |
| CC[C@H](C)[C@@H]1NC(=O)[C@H](Cc2ccc(O)cc2)N(C)C(=O)[C@H](Cc2ccccc2)N2C(=O)[C@H](CC[C@H]2O)NC(=O)[C@H](Cc2ccccc2)NC(=O)[C@@H](NC(=O)[C@@H](O)COP(=O)(O)O)[C@@H](C)OC1=O [MICROPEPTIN T 20] |  | 0.0025 |
| CCCC(=O)N[C@@H](CCC(N)=O)C(=O)N1CC(C)C2OC(=O)[C@H]([C@@H](C)CC)NC(=O)[C@H](Cc3ccc(O)cc3)N(C)C(=O)[C@H]([C@@H](C)CC)N3C(=O)C(CCC3O)NC(=O)[C@H](CC(C)C)NC(=O)[C@H]21 (stereo partly specified) [NOSTOPEPTIN A] | inactive | 1.47 |
| CC(=O)N[C@@H](CCC(N)=O)C(=O)N[C@@H]1C(=O)N[C@@H](CC(C)C)C(=O)N[C@H]2CC[C@@H](O)N(C2=O)[C@@H](Cc2ccccc2)C(=O)N(C)[C@@H](Cc2ccc(O)cc2)C(=O)N[C@@H](C(C)C)C(=O)O[C@@H]1C [NOSTOPEPTIN BN920] | inactive | 0.11 |
| CC[C@H](C)[C@@H]1NC(=O)[C@H](Cc2ccc(O)cc2)N(C)C(=O)[C@H](CC(C)C)N2C(=O)[C@H](CC[C@H]2O)NC(=O)[C@H](CC(C)C)NC(=O)[C@@H]2[C@@H](OC1=O)C(C)CN2C(=O)[C@H](CCC(N)=O)NC(C)=O (stereo partly specified) [NOSTOPEPTIN E] | inactive | 3.6 |
| CC[C@@H](C)[C@@H]1NC(=O)[C@H](Cc2ccc(OC)cc2)N(C)C(=O)[C@H]([C@@H](C)CC)N2C(=O)[C@H](CC[C@H]2O)NC(=O)[C@H](CCc2ccc(OC)cc2)NC(=O)[C@@H](NC(=O)[C@H](CCc2ccc(O)cc2)NC(=O)[C@@H](COS(=O)(=O)O)OC)[C@@H](C)OC1=O [OSCILLAPEPTIN B] |  | 1.78 |
| CC[C@@H](C)[C@@H]1NC(=O)[C@H](Cc2ccccc2)N(C)C(=O)[C@H]([C@@H](C)CC)N2C(=O)[C@H](CC[C@H]2OC)NC(=O)[C@H](CC2C=CC(O)C=C2)NC(=O)[C@@H](NC(=O)[C@@H](CCc2ccc(O)cc2)NC(=O)[C@@H](CO)OC)[C@@H](C)OC1=O (stereo partly specified) [OSCILLAPEPTIN C] |  | 2.82 |
| CC[C@H](C)[C@@H]1NC(=O)[C@H](Cc2ccccc2)N(C)C(=O)[C@H]([C@@H](C)CC)N2C(=O)[C@H](CC[C@H]2O)NC(=O)[C@H](C[C@H]2C=C[C@H](O)CC2)NC(=O)[C@@H](NC(=O)[C@H](CCc2ccc(O)cc2)NC(=O)[C@@H](COS(=O)(=O)O)OC)[C@@H](C)OC1=O [OSCILLAPEPTIN D] |  | 1.95 |
| CC[C@@H](C)[C@@H]1NC(=O)[C@H](Cc2ccccc2)N(C)C(=O)[C@H]([C@@H](C)CC)N2C(=O)[C@H](CC[C@H]2O)NC(=O)[C@H](CCc2ccc(O)cc2)NC(=O)[C@@H](NC(=O)[C@@H](CCc2ccc(O)cc2)NC(=O)[C@@H](COS(=O)(=O)O)OC)[C@@H](C)OC1=O [OSCILLAPEPTIN E] |  | 2.64 |
